# From PubChem
# Shown are actives, neighbours in structure and some others; about 3.5% of the full set was active somewhere.
# Env fusion inh: inhibitors of HIV Env-mediated cell fusion. HeLa-JRFL Env/CEM21 cell fusion, luciferase. inhibition, % at 12.3 µM. 360,000 tested, 1.1% active;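 active means mean replicate inhibition score of at least 50 and every replicate individually at or above 50; inconclusive means only one of the two criteria met; inactive means mean below 50 and not all replicates reaching 50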;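 further: 0% = plate neutral controls and 100% = maraviroc near 300 nM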
# rRNA inh HTS: selective bacterial rRNA inhibition in E. coli. 350,000 tested, 1.6% active. GFP signal change (wild-type ribosome), % (no concentration beside the values). E. coli WT GFP vs humanized-ribosome RFP mutants, fluorescence, 24 h; active compounds read low; DMSO median 0, no signal -100;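 active means significant combined selectivity score with lowered wild-type GFP, culture density cut under 30%, mutant RFP and density less affected; inactive means any of these conditions unmet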
# FN deposition inh: fibronectin deposition inhibition. inhibition, % at 12.6 µM. AH1F fibroblasts, Alexa488-fibronectin deposition fluorescence, overnight. 350,000 tested, 0.086% active;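 active means mean inhibition across replicates of 30% or more, regardless of how many single replicates reach that level; inconclusive means mean under 30% yet at least half of replicates reach 30%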;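 further: positive control wells lacked labelled fibronectin entirely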
#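 Material: AH1F fibroblast monolayer depositing Alexa488-labelled fibronectin into matrix / Amount: 10000 AH1F cells per well / Signal: fluorescence 485/525 nm / Medium: DMEM, 2% serum / Compound: single dose, pinned / Incubation: 1 h cell adhesion before compound, then overnight fibronectin incubation / Reagent: Alexa488-FN, 24 nM final / Read-out: inhibition of fibronectin deposition signal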
# DENV2 CPE: inhibitors of DENV2 cytopathic effect | DENV2-infected cells, cytopathic effect rescue, plate reader | CPE inhibition, % at 9.99 µM | 350,000 tested, 1.7% active; in the data active means CPE inhibition above about 20%, passing the limit was not always enough; inconclusive means no clear call, values can overlap the other calls; tested in BHK-21 cells;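 further: 0% = median of neutral control wells and 100% = median of positive control wells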
# PGC1a acetyl inh: PGC1a acetylation modulation, inhibitor mode | inhibition, % at 15.6 µM | 350,000 tested, 0.17% active | AID 651687 | U2OS PGC1a acetylation, AlphaScreen anti-acetyl-lysine; with virally co-expressed GCN5 acetyltransferase;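 active means every replicate shows inhibition of at least 40%; inconclusive means mean inhibition at least 40% but some replicate below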;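 further: 0% = neutral control wells and 100% = positive control wells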
# PglD DTNB: blocks C. jejuni PglD acetyltransferase activity | purified PglD enzyme, DTNB colorimetric CoA detection | inhibition, % at 12.5 µM | 360,000 tested, 0.098% active; in the data active means inhibition above about 16%, passing the limit was not always enough; inconclusive means no clear call, values can overlap the other calls
# Active calls of the source: *; ? = inconclusive; . = no result shown; ! = not active in a repeat; [ ] = another dose, or the depositor's remark.
SMILES,Env fusion inh,rRNA inh HTS,FN deposition inh,DENV2 CPE,PGC1a acetyl inh,PglD DTNB
CC(C)Oc1ccc(C(=O)NN2C(=O)NC3(CCCCC3)C2=O)cc1,8.9,-6.6,-3.3,67.6*,-7.0,2.7
COc1cccc(OC)c1C(=O)NC(=S)Nc1ccc2c(c1)Cc1ccccc1-2,-46.6,2.6,3.2,.,.,0.1
O=C(NCCc1csc(-c2cccnc2)n1)c1ccccc1,-31.6,0.9,3.6,3.6,1.1,-1.9
CC(C)NC(=O)N(C)C[C@H]1OCCCC[C@H](C)Oc2ccc(NS(=O)(=O)c3ccccc3)cc2C(=O)N([C@@H](C)CO)C[C@@H]1C,6.0[16.7 µM],-3.8,.,-1.6,-6.8,2.9
O=C(Nc1ccccc1Cl)C1CCCN(c2ncnc3c2nc2n3CCCCC2)C1 (stereo not drawn),7.9,-30.0*,5.8,3.7,-29.4,-5.1
CC(=O)Nc1cc(-c2ccc(C(=O)NC3CC3)cc2)cn2c(-c3cccc(C(F)(F)F)c3)cnc12,-14.3,4.4,-0.5,38.3*,1.5,-2.4
COc1ccc(/C=N/NC(=O)c2cc(-c3ccc4c(c3)OCO4)n[nH]2)cc1OC,-103.2,-20.2*,.,-9.5,.,.
C[C@@H]1CCCCO[C@@H](CN(C)CC2CCCCC2)[C@H](C)CN([C@H](C)CO)C(=O)c2cc(NC(=O)NC3CCCCC3)ccc2O1,70.0*[16.7 µM],5.1,4.3,?,-4.7,-1.6
CCOCCN1CCN(C2c3ccccc3CSc3ccccc32)CC1 (stereo not drawn),13.2,-24.7*,2.1,-4.9,-5.5,4.8
CCCN1[C@@H]2Cn3c(ccc(-c4cccc(F)c4)c3=O)[C@H]1[C@@H](C(=O)N(C)C)[C@@H]2CO,.,3.1,.,-2.2,4.4,.
CO[C@@H]1CN(C)C(=O)c2ccc(NC(=O)Nc3cc(F)ccc3F)cc2OC[C@@H](C)N(C(=O)c2ccccn2)C[C@H]1C,.,0.5,4.7,86.5*,-1.7,-5.9
COc1ccc2c3c([nH]c2c1)[C@@H](CO)N(C(=O)c1ccccn1)CC31CCN(C(=O)C2CCCC2)CC1,.,-2.9,-4.6,23.5*,.,.
O=S(=O)(NC1CCN(Cc2ccc(OCCO)cc2)CC1)c1cc(C(F)(F)F)ccc1Cl,-6.8[16.7 µM],.,.,28.9*,-7.1,0.3
COc1ccc(NC(=O)Nc2ccc3c(c2)C(=O)N([C@@H](C)CO)C[C@H](C)[C@H](CN(C)CC2CCCCC2)OCCCC[C@H](C)O3)cc1,55.4*[16.7 µM],-1.7,.,-3.3,-8.0,0.2
C[C@@H]1CCCCO[C@@H](CN(C)S(=O)(=O)c2ccc(F)cc2)[C@H](C)CN([C@@H](C)CO)C(=O)c2cc(NS(=O)(=O)c3cccs3)ccc2O1,-0.1[16.7 µM],-4.1,.,2.3,5.0,-0.3
Cc1ccccc1-c1ccc(C2[C@@H]3CN(C(=O)NC4CCCCC4)C[C@H]2N3)cc1 (stereo partly drawn),.,-60.2,3.9,-24.9,-32.9,.
COc1ccc(-c2cnc3c(c2)C(=O)N([C@H](C)CO)C[C@@H](C)[C@@H](CN(C)C(=O)Cc2cccnc2)O3)cc1,1.1[16.7 µM],1.5,.,6.2,1.2,1.7
CC/C(=N\NC(=O)c1ccc2c(c1)OCO2)c1ccccc1,-30.0,7.2,1.3,33.1*,.,4.0
COc1ccc(-c2[nH]ncc2CN2CCCC(C(=O)c3ccc(OC)cc3OC)C2)cc1 (stereo not drawn),33.6,7.3,1.2,.,.,.
CCOC(=O)[C@H]1[C@@H]2C(=O)N3CCC[C@H]3[C@H](O[Si](C(C)C)(C(C)C)C(C)C)[C@H]2C=C2CCN(S(=O)(=O)c3ccc(C)cc3)C[C@H]21,-14.9[16.7 µM],.,.,-7.5,-15.9,.
CCOC(=O)C1CCN(c2ncnc3c2nnn3Cc2ccccc2Cl)CC1,15.1,-20.5*,2.3,9.1,0.3,0.1
Cc1cc(NC(=O)c2c(-c3ccccc3Cl)noc2C)no1,.,10.4,.,-1.1,3.2,.
Cc1ccc(C23CC4CC(CC(C(=O)N(C)C)(C4)C2)C3)cc1,-2.4,-11.6,-2.3,-8.0,0.8,7.2
Cc1ccc(-c2ccc([C@H]3[C@H]4CN(C)CCCCN4[C@H]3CO)cc2)cc1,.,3.8,.,4.9,1.9,-0.3
Cn1nc(C(F)(F)F)c2cc(C(=O)Nc3ccc(C(F)(F)F)cc3)sc21,-4.1,-39.2*,8.8,-3.2,-28.0,.
SMILES,Env fusion inh,rRNA inh HTS,FN deposition inh,DENV2 CPE,PGC1a acetyl inh,PglD DTNB
C[C@@H]1CN([C@@H](C)CO)C(=O)CCCn2cc(nn2)CO[C@H]1CN(C)C(=O)Nc1cccc(F)c1,9.6[16.7 µM],-0.8,5.9,87.2*!,4.4,0.0
Cc1noc(C)c1NC(=O)N[C@H]1CC[C@H](CCNC(=O)C2CCC2)O[C@@H]1CO,28.1[16.7 µM],0.0,.,-11.9,10.0,-1.3
CCCS(=O)(=O)N1CCCC(C(=O)NC2CCCCC2)C1 (stereo not drawn),.,.,.,.,-5.2,0.5
O=C(C[C@@H]1CC[C@@H](NC(=O)C2CCC2)[C@@H](CO)O1)NCCCN1CCOCC1,3.9[16.7 µM],2.9,-14.7,3.3,3.7,0.3
Cc1ccc(Cn2cc(CN3CC(N4CCN(Cc5cccc(C)c5)CC4)CS3(=O)=O)nn2)cc1 (stereo not drawn),2.9,-13.2,10.1,1.0,.,.
COc1ccc(NC(=O)Nc2ccc3c(c2)C(=O)N([C@H](C)CO)C[C@@H](C)[C@H](CN(C)S(=O)(=O)c2cccs2)OCCCC[C@H](C)O3)cc1,-1.0[16.7 µM],-0.4,.,4.6,-19.0,2.3
Cc1cc(C[n+]2cc(Br)ccc2N)c2ncccc2c1,-1.8,17.0,-9.9,35.3*,-13.1,.
COc1cccc(-c2nnc3sc(C4CCCCC4)nn23)c1,122.8*,.,17.9,.,.,-0.8
C=CCN1Cc2ccccc2C[C@@]2(COC(c3ccc(OCCCO)cc3)=N2)C1=O,-20.3[16.7 µM],.,.,23.7*,2.4,1.9
CCOc1ccc(N(CC(=O)NC2CCCCC2)C(=O)CNC(=O)c2cccs2)cc1,-53.9,3.6,0.5,33.3*,-7.2,-3.4
O=C(CSC1=Nc2ccccc2C2=NC(Cc3c[nH]c4ccccc34)C(=O)N12)NC1CCCCC1 (stereo not drawn),113.8*,.,-5.7,.,4.8,-1.9
Cc1ccc(-c2cc(C(=O)N/N=C/c3ccc(F)cc3)n[nH]2)o1,-1.0,-24.1*,4.3,-0.9,11.5,1.5
C[C@@H]1CN([C@H](C)CO)C(=O)c2cc(NC(=O)C3CCCCC3)ccc2O[C@@H]1CN(C)Cc1ccc(Cl)c(Cl)c1,.,-4.6,.,-1.2,-10.7,-3.3
CC1=C(C)/C(=N\OS(=O)(=O)c2ccc(C)cc2)C=CC1=O,-298.0,.,33.1*,.,.,.
O=C(N/N=C/c1cccc(O)c1)NC1CCCCC1,4.2,-25.4*,-4.3,3.1,3.8,.
C[C@@H]1CN([C@H](C)CO)C(=O)c2cccc(NS(C)(=O)=O)c2O[C@@H]1CN(C)C,0.1[16.7 µM],3.0,.,0.1,-7.2,0.6
CCCNC(=O)N1[C@@H](CO)[C@H](c2ccccc2)[C@@H]1CNC(C)=O,.,2.4,1.7,-3.3,6.7,-2.6
